Test results: ChEMBL document CHEMBL1145564, “Discovery of N-[(3R,5R)-1-azabicyclo[3.2.1]oct-3-yl]furo[2,3-c]pyridine-5-carboxamide as an agonist of the alpha7 nicotinic acetylcholine receptor: in vitro and in vivo activity” (Bioorg Med Chem Lett, 2008)

Tests used:
[1] = target: Neuronal acetylcholine receptor subunit alpha-7 (Homo sapiens, UniProt P36544); experiment: Agonist activity at alpha7-5HT3 chimera expressed in human SH-EP1 cells by FLIPR assay; type: functional, cell-based
[2] = Ratio of drug level in brain to plasma in mouse at 10 mg/kg after 60 min; type: ADME, organism-based; set-up: dose 10 mg/kg
Procedure, shortened: (§1)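 Mouse brain uptake: brain and plasma concentrations after a 10 mg/kg dose, ratio taken at 5 and 60 min.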

[3] = Apparent permeability from apical to basolateral side in dog MDCK cells; type: ADME, cell-based, Canis lupus familiaris
Procedure, shortened: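 MDCK monolayer permeability measured apical to basolateral, expressed as Papp (x10^-6 cm/s).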

[4] = Ratio of drug level in brain to plasma in mouse at 10 mg/kg after 5 mins; type: ADME, organism-based; set-up: dose 10 mg/kg; procedure, shortened: as §1
[5] = target: Neuronal acetylcholine receptor subunit alpha-7 (Rattus norvegicus, UniProt Q05941); experiment: Displacement of [3H]MLA from alpha-7 nACh receptor in rat brain; type: tissue-based
Sequence of Neuronal acetylcholine receptor subunit alpha-7 (Rattus norvegicus, UniProt Q05941) (Q05941 whole entry): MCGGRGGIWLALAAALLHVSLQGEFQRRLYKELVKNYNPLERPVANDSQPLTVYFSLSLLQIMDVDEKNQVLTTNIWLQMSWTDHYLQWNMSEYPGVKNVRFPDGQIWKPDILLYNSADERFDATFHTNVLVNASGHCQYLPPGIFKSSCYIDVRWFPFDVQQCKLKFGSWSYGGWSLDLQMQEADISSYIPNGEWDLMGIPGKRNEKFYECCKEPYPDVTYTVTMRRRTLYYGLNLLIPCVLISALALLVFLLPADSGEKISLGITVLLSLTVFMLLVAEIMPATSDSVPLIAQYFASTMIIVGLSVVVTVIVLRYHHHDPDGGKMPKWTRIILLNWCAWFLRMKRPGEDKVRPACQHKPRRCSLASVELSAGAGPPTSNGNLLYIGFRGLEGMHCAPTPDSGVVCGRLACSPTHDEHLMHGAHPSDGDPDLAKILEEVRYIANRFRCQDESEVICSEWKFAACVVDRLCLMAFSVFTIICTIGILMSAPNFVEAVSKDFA
Procedure, shortened: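 Rat brain homogenate binding with [3H]MLA; individual Ki values, mean ± SEM reported when more than 3 measurements.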

[6] = Metabolic stability in rat liver microsomes assessed as hepatic extraction ratio after 30 mins; type: ADME, Microsome
Procedure, shortened: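 Rat liver microsome incubation; stability reported as fraction of compound remaining after 30 min relative to t0 concentration.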

Sequence of Neuronal acetylcholine receptor subunit alpha-7 (Homo sapiens, UniProt P36544) (P36544 23-502 limits assumed): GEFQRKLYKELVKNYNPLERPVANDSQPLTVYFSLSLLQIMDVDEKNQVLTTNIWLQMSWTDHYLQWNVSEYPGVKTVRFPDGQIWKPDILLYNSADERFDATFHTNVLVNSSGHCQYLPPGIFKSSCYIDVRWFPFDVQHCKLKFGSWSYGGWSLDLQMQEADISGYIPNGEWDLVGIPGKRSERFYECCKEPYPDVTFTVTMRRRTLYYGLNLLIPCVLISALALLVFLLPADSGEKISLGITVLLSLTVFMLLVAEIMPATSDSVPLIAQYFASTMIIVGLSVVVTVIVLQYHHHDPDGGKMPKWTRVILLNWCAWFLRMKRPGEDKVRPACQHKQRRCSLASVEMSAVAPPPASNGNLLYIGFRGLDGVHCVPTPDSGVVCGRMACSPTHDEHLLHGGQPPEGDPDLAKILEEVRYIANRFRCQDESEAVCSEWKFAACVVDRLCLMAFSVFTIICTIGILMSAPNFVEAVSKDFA

Row | Structure (SMILES) | EC50 [1] [nM] | Kp at 1 h [2] | Papp A→B [3] [×10⁻⁶ cm/s] | Kp at 5 min [4] | Ki [5] [nM] | hepatic extraction ratio at 0.5 h [6]
1 | O=C(N[C@@H]1C[C@H]2CCN(C2)C1)c1ccc2occc2c1 | 81 | 1.15 | 3.8 | 0.27 | 6.2 | < 0.27
2 | O=C(N[C@@H]1C[C@H]2CCN(C2)C1)c1ccc2ncsc2c1 | 182 | 0.33 | 0.2 | 0.02 | 21 | < 0.27
3 | O=C(N[C@@H]1C[C@H]2CCN(C2)C1)c1cc2sccc2cn1 | 70 | – | – | – | 7 | 0.71
4 | O=C(N[C@@H]1C[C@H]2CCN(C2)C1)c1ccc(Cl)cc1 | 190 | – | – | – | – | 0.37
5 | O=C(N[C@@H]1C[C@H]2CCN(C2)C1)c1ccc2c(c1)OCCO2 | 430 | – | – | – | 29 | 0.74
